The record followed here is ChEMBL document CHEMBL1149207, “Non-nucleoside inhibitors of the hepatitis C virus NS5B polymerase: discovery of benzimidazole 5-carboxylic amide derivatives with low-nanomolar potency” (Bioorg Med Chem Lett, 2004).

The test deals with RNA-directed RNA polymerase (Hepacivirus hominis, UniProt O39930). The test can be described thus: Concentration required for inhibiting hepatitis C virus NS5B RNA polymerase activity. An outline of the steps:
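HCV NS5B polymerase IC50; each value is the mean of at least duplicate experiments, run on two separate weighings of compound.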

Chain of RNA-directed RNA polymerase (O39930 whole entry): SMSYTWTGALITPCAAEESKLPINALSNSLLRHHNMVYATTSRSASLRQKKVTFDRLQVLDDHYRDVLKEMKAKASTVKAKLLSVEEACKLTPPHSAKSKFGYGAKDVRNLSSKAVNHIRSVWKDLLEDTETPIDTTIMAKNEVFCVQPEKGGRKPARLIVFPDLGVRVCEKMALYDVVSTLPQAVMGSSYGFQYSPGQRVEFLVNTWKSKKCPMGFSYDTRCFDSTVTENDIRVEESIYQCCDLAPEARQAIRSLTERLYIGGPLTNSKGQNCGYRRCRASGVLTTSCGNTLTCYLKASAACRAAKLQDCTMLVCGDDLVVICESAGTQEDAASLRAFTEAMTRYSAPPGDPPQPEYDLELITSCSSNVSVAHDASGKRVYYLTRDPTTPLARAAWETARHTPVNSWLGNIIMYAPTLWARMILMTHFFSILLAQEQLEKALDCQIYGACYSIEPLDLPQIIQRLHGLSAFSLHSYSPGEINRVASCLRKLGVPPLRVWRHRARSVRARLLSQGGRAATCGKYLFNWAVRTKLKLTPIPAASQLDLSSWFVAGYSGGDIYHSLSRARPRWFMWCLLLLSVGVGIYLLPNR

As a reminder, the IC50 is the concentration that inhibits the measured activity by half. A lower IC50 goes with greater potency in that assay. As for `O=C(N[C@@H](Cc1c[nH]c2ccccc12)C(=O)O)c1ccc2c(c1)nc(-c1ccccn1)n2C1CCCCC1`, 1900 nM corresponded to half-maximal inhibition (IC50).

As for `O=C(O)C(=O)Nc1ccc2[nH]cc(C[C@H](NC(=O)c3ccc4c(c3)nc(-c3ccoc3)n4C3CCCCC3)C(=O)O)c2c1`, the IC50 was 8 nM.

The molecule `COc1ccc([C@H](C)NC(=O)c2ccc3c(c2)nc(-c2ccccn2)n3C2CCCCC2)cc1OC` displayed an IC50 of 12000 nM.

Molecule `Cc1ccc2[nH]cc(C[C@H](NC(=O)c3ccc4c(c3)nc(-c3ccoc3)n4C3CCCCC3)C(=O)O)c2c1` had an IC50 of 2200 nM.

Consider `O=C(N[C@@H](Cc1ccc(O)cc1)C(=O)O)c1ccc2c(c1)nc(-c1ccoc1)n2C1CCCCC1`, for which the 50% inhibitory concentration (IC50) worked out at 400 nM.

On to `CC(=O)Nc1ccc2[nH]cc(C[C@H](NC(=O)c3ccc4c(c3)nc(-c3ccoc3)n4C3CCCCC3)C(=O)O)c2c1`, for which the 50% inhibitory concentration (IC50) was 60 nM.

As for `Nc1ccc2[nH]cc(C[C@H](NC(=O)c3ccc4c(c3)nc(-c3ccoc3)n4C3CCCCC3)C(=O)O)c2c1`, half-maximal inhibition (IC50) required 90 nM.

The molecule `COc1ccc([C@H](NC(=O)c2ccc3c(c2)nc(-c2ccccn2)n3C2CCCCC2)C(=O)O)cc1OC` showed an IC50 of 2000 nM.

`O=C(N[C@@H](Cc1c[nH]c2ccc(F)cc12)C(=O)O)c1ccc2c(c1)nc(-c1ccoc1)n2C1CCCCC1` displayed a half-inhibitory concentration (IC50) of 2900 nM.

With `O=C(O)c1ccc2[nH]cc(C[C@H](NC(=O)c3ccc4c(c3)nc(-c3ccoc3)n4C3CCCCC3)C(=O)O)c2c1`, half-maximal inhibition (IC50) was put at 20 nM.

Consider `Cn1cc(C[C@@H](NC(=O)c2ccc3c(c2)nc(-c2ccoc2)n3C2CCCCC2)C(=O)O)c2cc(O)ccc21`, for which half-maximal inhibition (IC50) was put at 160 nM.

As to `CS(=O)(=O)Nc1ccc2[nH]cc(C[C@H](NC(=O)c3ccc4c(c3)nc(-c3ccoc3)n4C3CCCCC3)C(=O)O)c2c1`, the midpoint of inhibition, the IC50, lay at 120 nM.

As for `COc1ccc([C@H](NC(=O)c2ccc3c(c2)nc(-c2ccoc2)n3C2CCCCC2)C(=O)O)cc1OC`, the IC50 was 400 nM.

With `O=C(N[C@@H](Cc1ccccc1)C(=O)O)c1ccc2c(c1)nc(-c1ccccn1)n2C1CCCCC1`, the IC50 stood at 7000 nM.

`O=C(N[C@@H](Cc1c[nH]c2ccccc12)C(=O)O)c1ccc2c(c1)nc(-c1ccoc1)n2C1CCCCC1` displayed an IC50 of 400 nM.

In turn, `O=C(N[C@@H](Cc1ccccc1)C(=O)O)c1ccc2c(c1)nc(-c1ccoc1)n2C1CCCCC1` returned a 50% inhibitory concentration (IC50) of 4000 nM.

Molecule `O=C(O)COc1ccc2[nH]cc(C[C@H](NC(=O)c3ccc4c(c3)nc(-c3ccoc3)n4C3CCCCC3)C(=O)O)c2c1` returned an IC50 of 19 nM.

With `O=C(N[C@@H](Cc1c[nH]c2ccc(C3N=NN=N3)cc12)C(=O)O)c1ccc2c(c1)nc(-c1ccoc1)n2C1CCCCC1`, the half-maximal inhibitory concentration (IC50) is 15 nM.

Turning to `O=C(N[C@@H](Cc1c[nH]c2ccc([N+](=O)[O-])cc12)C(=O)O)c1ccc2c(c1)nc(-c1ccoc1)n2C1CCCCC1`, the IC50 turned out to be 2000 nM.

In turn, `COc1ccc(CNC(=O)c2ccc3c(c2)nc(-c2ccccn2)n3C2CCCCC2)cc1OC` yielded an IC50 of 7000 nM.

In turn, `O=C(N[C@@H](Cc1c[nH]c2ccc(O)cc12)C(=O)O)c1ccc2c(c1)nc(-c1ccoc1)n2C1CCCCC1` had an IC50 of 50 nM.

In the case of `O=C(N[C@H](Cc1c[nH]c2ccc(O)cc12)C(=O)O)c1ccc2c(c1)nc(-c1ccoc1)n2C1CCCCC1`, the midpoint of inhibition, the IC50, lay at 700 nM.

With `O=C(N[C@@H](Cc1c[nH]c2ccc(O)cc12)C(=O)O)c1ccc2c(c1)nc(-c1ccccn1)n2C1CCCCC1`, the midpoint of inhibition, the IC50, lay at 140 nM.

On to `Cc1[nH]c2ccc(O)cc2c1C[C@H](NC(=O)c1ccc2c(c1)nc(-c1ccoc1)n2C1CCCCC1)C(=O)O`, for which the half-maximal inhibitory concentration (IC50) came to 460 nM.

`O=C(N[C@@H](Cc1ccc(O)cc1)C(=O)O)c1ccc2c(c1)nc(-c1ccccn1)n2C1CCCCC1` registered an IC50 of 1500 nM.

In turn, `O=C(N[C@@H](Cc1c[nH]c2ccc(NS(=O)(=O)C(F)(F)F)cc12)C(=O)O)c1ccc2c(c1)nc(-c1ccoc1)n2C1CCCCC1` yielded a 50% inhibitory concentration (IC50) of 150 nM.

Molecule `CC(C)(Oc1ccc2[nH]cc(C[C@H](NC(=O)c3ccc4c(c3)nc(-c3ccoc3)n4C3CCCCC3)C(=O)O)c2c1)C(=O)O` returned a 50% inhibitory concentration (IC50) of 100 nM.

Molecule `COc1ccc2[nH]cc(C[C@H](NC(=O)c3ccc4c(c3)nc(-c3ccoc3)n4C3CCCCC3)C(=O)O)c2c1` showed a half-inhibitory concentration (IC50) of 400 nM.

For the molecule `NC(=O)c1ccc2[nH]cc(C[C@H](NC(=O)c3ccc4c(c3)nc(-c3ccoc3)n4C3CCCCC3)C(=O)O)c2c1`, the half-inhibitory concentration (IC50) is 37 nM.

Take `COc1ccc([C@@H](C)NC(=O)c2ccc3c(c2)nc(-c2ccccn2)n3C2CCCCC2)cc1OC`: inhibition was half-maximal at 3000 nM (IC50).

For the molecule `O=C(NCCc1c[nH]c2ccc(O)cc12)c1ccc2c(c1)nc(-c1ccoc1)n2C1CCCCC1`, it took 1500 nM to reach half-maximal inhibition (IC50).
